# The source made the active and inactive calls. No cut-off for these calls is given here.
# Legend:
# [1] = system: 786-0; test: Growth inhibition of human 786-0 cells incubated for 48 hrs by sulforhodamine B assay; assay type: functional; details: 786-0, 48 h
# How it was run: (§1)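 NCI full panel screen: five 10-fold dilutions (10^-4–10^-8 M). GI50 is the molar concentration giving 50% inhibition of net cell growth.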
# [2] = system: OVCAR-3; test: Growth inhibition of human OVCAR3 cells incubated for 48 hrs by sulforhodamine B assay; assay type: functional; details: OVCAR-3, 48 h; how it was run: as §1
# [3] = system: SK-OV-3; test: Growth inhibition of human SKOV3 cells incubated for 48 hrs by sulforhodamine B assay; assay type: functional; details: SK-OV-3, 48 h
# How it was run: (§2)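 NCI full-panel human tumour cell screen. Cells were exposed to five 10-fold dilutions from 10^-4 to 10^-8 M. GI50 is the molar concentration giving 50% inhibition of net cell growth, and a mean graph midpoint was calculated across the panel.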
# [4] = system: OVCAR-5; test: Growth inhibition of human OVCAR5 cells incubated for 48 hrs by sulforhodamine B assay; assay type: functional; details: OVCAR-5, 48 h; how it was run: as §1
# [5] = system: IGROV-1; test: Growth inhibition of human IGROV1 cells incubated for 48 hrs by sulforhodamine B assay; assay type: functional; details: IGROV-1, 48 h; how it was run: as §1
# [6] = system: SK-MEL-28; test: Growth inhibition of human SK-MEL-28 cells incubated for 48 hrs by sulforhodamine B assay; assay type: functional; details: SK-MEL-28, 48 h; how it was run: as §2
# [7] = system: NCI-H460; test: Growth inhibition of human NCI-H460 cells incubated for 48 hrs by sulforhodamine B assay; assay type: functional; details: NCI-H460, 48 h; how it was run: as §1
# [8] = system: SK-MEL-5; test: Growth inhibition of human SK-MEL-5 cells incubated for 48 hrs by sulforhodamine B assay; assay type: functional; details: SK-MEL-5, 48 h; how it was run: as §2
# [9] = system: Caco-2; test: Cytotoxicity against human Caco2 cells assessed as reduction in cell survival at 25 to 100 uM after 72 hrs by MTT assay; assay type: cell-based; details: caco-2, 72 h
# How it was run: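 Caco-2 cells, differentiated 15 days post-confluence, seeded at 2 x 10^4 cells/well and treated 72 h with 5–100 µM compound. MTT added (5 mg/mL in FBS-free medium), 2 h at 37 °C, formazan dissolved in DMSO, absorbance at 570 nm. Viability relative to vehicle control (100%); LC50 taken from the viability-concentration plot. At least three experiments in triplicate.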
# [10] = system: Malme-3M; test: Growth inhibition of human MALME-3M cells incubated for 48 hrs by sulforhodamine B assay; assay type: functional; how it was run: as §1
# [11] = system: HOP-92; test: Growth inhibition of human HOP92 cells incubated for 48 hrs by sulforhodamine B assay; assay type: functional; details: HOP-92, 48 h; how it was run: as §1
# [12] = system: NCI-H322M; test: Growth inhibition of human NCI-H322M cells incubated for 48 hrs by sulforhodamine B assay; assay type: functional; how it was run: as §1
# [13] = system: SNB-75; test: Growth inhibition of human SNB75 cells incubated for 48 hrs by sulforhodamine B assay; assay type: functional; details: SNB-75, 48 h; how it was run: as §2
# [14] = system: A549; test: Growth inhibition of human A549/ATCC cells incubated for 48 hrs by sulforhodamine B assay; assay type: functional; details: A549, 48 h; how it was run: as §1
# [15] = system: MDA-MB-435; test: Growth inhibition of human MDA-MB-435 cells incubated for 48 hrs by sulforhodamine B assay; assay type: functional; details: MDA-MB-435, 48 h; how it was run: as §1
# [16] = system: HCT-15; test: Growth inhibition of human HCT15 cells incubated for 48 hrs by sulforhodamine B assay; assay type: functional; details: HCT-15, 48 h; how it was run: as §1
# [17] = system: OVCAR-8; test: Growth inhibition of human OVCAR8 cells incubated for 48 hrs by sulforhodamine B assay; assay type: functional; details: OVCAR-8, 48 h; how it was run: as §1
# [18] = system: MCF7; test: Cell cycle arrest in human MCF7 cells assessed as increase in accumulation at G2/M phase at GI50 concentration after 48 hrs by propidium iodide-staining based flow cytometry; assay type: functional
# How it was run: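 Cells were trypsinized, washed in cold PBS, and 1 x 10^6 cells stained with 20 µg/ml PI plus 200 µg/ml RNase for 30 min at room temperature in the dark. At least 1x 10^4 cells were analysed by flow cytometry. Mean±SD of three experiments in triplicate.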
# [19] = system: MOLT-4; test: Growth inhibition of human MOLT4 cells incubated for 48 hrs by sulforhodamine B assay; assay type: functional; details: MOLT-4, 48 h; how it was run: as §1
# [20] = system: HCC 2998; test: Growth inhibition of human HCC2998 cells incubated for 48 hrs by sulforhodamine B assay; assay type: functional; details: HCC 2998, 48 h; how it was run: as §1
# [21] = system: Panel NCI-60 (60 carcinoma cell lines); test: Growth inhibition of human NCI60 cells at 10^-5 M incubated for 48 hrs by sulforhodamine B assay; assay type: functional, cell-based
# [22] = system: DU-145; test: Growth inhibition of human DU145 cells incubated for 48 hrs by sulforhodamine B assay; assay type: functional; details: DU-145, 48 h; how it was run: as §1
# [23] = system: HCT-116; test: Growth inhibition of human HCT116 cells incubated for 48 hrs by sulforhodamine B assay; assay type: functional; details: HCT-116, 48 h; how it was run: as §1
# [24] = system: UACC-62; test: Growth inhibition of human UACC62 cells incubated for 48 hrs by sulforhodamine B assay; assay type: functional; details: UACC-62, 48 h; how it was run: as §2
# [25] = system: MDA-MB-231; test: Growth inhibition of human MDA-MB-231 cells incubated for 48 hrs by sulforhodamine B assay; assay type: functional; details: MDA-MB-231, 48 h; how it was run: as §1
# [26] = system: RXF 393; test: Growth inhibition of human RXF393 cells incubated for 48 hrs by sulforhodamine B assay; assay type: functional; details: RXF 393, 48 h; how it was run: as §1
# [27] = system: HOP-62; test: Growth inhibition of human HOP62 cells incubated for 48 hrs by sulforhodamine B assay; assay type: functional; details: HOP-62, 48 h; how it was run: as §1
# [28] = system: SF-268; test: Growth inhibition of human SF268 cells incubated for 48 hrs by sulforhodamine B assay; assay type: functional; details: SF-268, 48 h; how it was run: as §1
# [29] = system: M14; test: Growth inhibition of human M14 cells incubated for 48 hrs by sulforhodamine B assay; assay type: functional; details: M14, 48 h; how it was run: as §1
# [30] = system: CAKI-1; test: Growth inhibition of human Caki1 cells incubated for 48 hrs by sulforhodamine B assay; assay type: functional; details: CAKI-1, 48 h; how it was run: as §1
# [31] = system: UO-31; test: Growth inhibition of human UO31 cells incubated for 48 hrs by sulforhodamine B assay; assay type: functional; details: UO-31, 48 h; how it was run: as §2
# [32] = system: K562; test: Growth inhibition of human K562 cells incubated for 48 hrs by sulforhodamine B assay; assay type: functional; details: K562, 48 h; how it was run: as §1
# [33] = system: OVCAR-4; test: Growth inhibition of human OVCAR4 cells incubated for 48 hrs by sulforhodamine B assay; assay type: functional; details: OVCAR-4, 48 h; how it was run: as §1
# [34] = system: U-251; test: Growth inhibition of human U251 cells incubated for 48 hrs by sulforhodamine B assay; assay type: functional; details: U-251, 48 h; how it was run: as §2
# [35] = system: MCF7; test: Induction of apoptosis in human MCF7 cells assessed as necrotic cells at 2 x 10^-6 M after 72 hrs by Annexin V/propidium iodide double staining-based flow cytometry (reference value: 0.1%); assay type: functional
# How it was run: (§3)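 MCF-7 cells were grown in RPMI with 10% FBS, 2 mM L-glutamine and antibiotics at 37 °C in 5% CO2. They were seeded at 2.0 x 10^5 cells/cm2 in triplicate, left to adhere overnight, then treated for 72 h; DMSO 0.1% served as vehicle. Trypsinised cells at 2.0 x 10^5/mL were stained with annexin V-FITC and PI for 15 min at room temperature in the dark. At least 1.0 x 10^4 cells were gated into viable, early apoptotic, late apoptotic and necrotic quadrants.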
# [36] = system: MCF7; test: Induction of apoptosis in human MCF7 cells assessed as early apoptotic cells at 2 x 10^-6 M after 72 hrs by Annexin V/propidium iodide double staining-based flow cytometry (reference value: 1%); assay type: functional; how it was run: as §3
SMILES,GI50 [1],GI50 [2],GI50 [4],GI50 [5],GI50 [6],GI50 [7],GI50 [8],Activity [9],GI50 [10],GI50 [11],GI50 [12],GI50 [13],GI50 [14],GI50 [15],GI50 [16],GI50 [17],GI50 [20],growth inhibition (GI) [21],GI50 [23],GI50 [24],further results
COCCn1cc(-c2nc(-c3c[nH]c4ncccc34)cs2)c2cc(OC)ccc21,3.44 µM,4.66 µM,0.61 µM,0.55 µM,7.39 µM,1.32 µM,5.53 µM,Non-Toxic,12.6 µM,0.99 µM,1.95 µM,1100 nM,4.41 µM,6410 nM,2150 nM,4.11 µM,4.81 µM,Active,4.55 µM,5.98 µM,GI50 [3]: 3.49 µM; Activity [18]: Active; GI50 [19]: 6.02 µM; GI50 [22]: 4.28 µM; GI50 [25]: 2020 nM; GI50 [26]: 1.18 µM; GI50 [27]: 2120 nM; GI50 [28]: 4.42 µM; GI50 [29]: 5.82 µM; GI50 [30]: 4.36 µM; GI50 [31]: 2.31 µM; GI50 [32]: 4.79 µM; GI50 [33]: 30 nM; GI50 [34]: 4.43 µM
COCCn1cc(-c2csc(-c3c[nH]c4ccc(F)cc34)n2)c2cccnc21,5.12 µM,3.34 µM,10.1 µM,3.49 µM,7.72 µM,3.38 µM,2.69 µM,Toxic,4.54 µM,6.29 µM,> 100 µM,2970 nM,4.51 µM,900 nM,2350 nM,4.1 µM,4.54 µM,Active,3.77 µM,6.78 µM,Activity [18]: Active; GI50 [19]: 5.56 µM; Activity [35]: 0.1%; Activity [36]: 29.2%; GI50 [22]: 18.8 µM; GI50 [25]: 2590 nM; GI50 [26]: 5.91 µM; GI50 [27]: 2020 nM; GI50 [28]: 7.67 µM; GI50 [29]: 3.14 µM; GI50 [30]: 9.54 µM; GI50 [31]: 4.41 µM; GI50 [32]: 2.12 µM; GI50 [33]: 2590 nM; GI50 [34]: 5.14 µM
COCCn1cc(-c2csc(-c3c[nH]c4ccccc34)n2)c2cccnc21,6.25 µM,2.94 µM,28.2 µM,2.53 µM,8.19 µM,3.4 µM,3.22 µM,Toxic,3.58 µM,14.9 µM,> 100 µM,1430 nM,7.1 µM,860 nM,2340 nM,8 µM,4.08 µM,Active,3.63 µM,4.58 µM,GI50 [3]: 14.8 µM; Activity [18]: Active; Activity [35]: 0.1%; Activity [36]: 46.5%; GI50 [22]: 15.4 µM; GI50 [25]: 5050 nM; GI50 [26]: 5.76 µM; GI50 [27]: 2820 nM; GI50 [28]: 6.98 µM; GI50 [29]: 3.22 µM; GI50 [30]: 8.36 µM; GI50 [31]: 4.15 µM; GI50 [32]: 2.8 µM; GI50 [33]: 1760 nM; GI50 [34]: 6.12 µM
COCCn1cc(-c2csc(-c3c[nH]c4ccc(Br)cc34)n2)c2cccnc21,4.03 µM,3.9 µM,4.83 µM,4.06 µM,4.79 µM,3.07 µM,3.24 µM,Toxic,3.66 µM,4.39 µM,11.8 µM,4720 nM,6.89 µM,4120 nM,3140 nM,5.35 µM,3.8 µM,Active,3.84 µM,4.2 µM,GI50 [3]: 13.9 µM; GI50 [19]: 3.87 µM; Activity [35]: 0.1%; Activity [36]: 36.3%; GI50 [25]: 2650 nM; GI50 [26]: 3.3 µM; GI50 [27]: 7980 nM; GI50 [29]: 3.27 µM; GI50 [30]: 5.21 µM; GI50 [31]: 3.1 µM; GI50 [32]: 3.6 µM; GI50 [33]: 2740 nM; GI50 [34]: 6.18 µM
